Assay results published in ChEMBL document CHEMBL1143230, “5-Substituted 2-aminothiophenes as A1 adenosine receptor allosteric enhancers” (Bioorg Med Chem, 2008).

What was measured:
Conditions in all cases: CHO-K1
[1] = target: T1, Adenosine receptor A1 (Homo sapiens) (UniProt P30542); test: Displacement of [3H]CPX from human adenosine A1 receptor expressed in CHOK1 cells at 10 uM relative to control; assay type: cell-based
T1 sequence (whole entry): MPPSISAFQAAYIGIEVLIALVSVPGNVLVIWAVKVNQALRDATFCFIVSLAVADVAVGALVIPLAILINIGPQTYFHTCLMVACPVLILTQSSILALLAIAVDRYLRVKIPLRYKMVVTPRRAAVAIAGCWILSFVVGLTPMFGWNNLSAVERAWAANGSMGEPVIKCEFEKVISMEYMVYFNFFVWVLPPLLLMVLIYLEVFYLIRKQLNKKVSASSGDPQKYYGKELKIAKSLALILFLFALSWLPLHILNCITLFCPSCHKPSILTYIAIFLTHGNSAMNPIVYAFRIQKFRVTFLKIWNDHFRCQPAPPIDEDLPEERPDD
In short: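 Membranes from CHO-K1 cells expressing human A1 receptor, resuspended at 400 ug/mL in HE buffer with 1 U/mL adenosine deaminase. Incubated with [3H]CPX (2 nM in the added buffer) and 10 uM enhancer (final) for 90 min at room temperature. Non-specific binding defined with 100 uM NECA. Filtration, scintillation counting, triplicate, expressed as % inhibition versus control binding.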

[2] = target: T1, Adenosine receptor A1 (Homo sapiens); test: Activity at human adenosine A1 receptor expressed in CHOK1 cells assessed as agonist-receptor ternary complex remaining by […]; assay type: functional, cell-based
In short: (§1)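 Membranes from CHO-K1 cells stably expressing hA1AR, 10 ug protein. Phase 2: vehicle or enhancer for 30 min. Phase 3: 100 uM BW-1433 plus 25 uM GTPgammaS for 10 min. Score = % specific binding remaining. ED50 and maximal score from hyperbolic fit over 0.1–50 uM, N = 2–3.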

[3] = target: T1, Adenosine receptor A1 (Homo sapiens); test: Activity at human adenosine A1 receptor expressed in CHOK1 cells assessed as agonist-receptor ternary complex remaining by […] after 10 mins; assay type: functional, cell-based; design: concentration or dose not given beside the values; in short: as §1

SMILES | inhibition [1] | ED50 [2] | Activity [3]
Nc1sc(-c2ccc([N+](=O)[O-])cc2)c(-c2cccc(C(F)(F)F)c2)c1C(=O)c1ccccc1 | 34.8% | > 10 µM | 23.7%
Nc1sc(-c2ccc(Cl)cc2)c(-c2cccc(C(F)(F)F)c2)c1C(=O)c1ccccc1 | 59.1% | > 10 µM | 22.5%
Nc1sc(Br)c(-c2cccc(C(F)(F)F)c2)c1C(=O)c1ccccc1 | 47.5% | > 10 µM | 53.5%
CCOC(=O)c1c(N)sc(-c2ccccc2)c1-c1cccc(C(F)(F)F)c1 | 83.6% | > 10 µM | 13.2%
CCOC(=O)c1c(N)sc(-c2ccc(C(F)(F)F)cc2)c1-c1cccc(C(F)(F)F)c1 | 48.5% | > 10 µM | 14.8%
CC(=O)c1ccc(-c2sc(N)c(C(=O)c3ccccc3)c2-c2cccc(C(F)(F)F)c2)cc1 | 25.6% | > 10 µM | 4.8%
COc1ccc(-c2sc(N)c(C(=O)c3ccccc3)c2-c2cccc(C(F)(F)F)c2)cc1 | 65.2% | > 10 µM | 7.4%
CCOC(=O)c1c(-c2cccc(C(F)(F)F)c2)csc1N | 93% | 9.4 µM | 7.8%
CCOC(=O)c1c(N)sc(-c2ccc(Cl)cc2)c1-c1cccc(C(F)(F)F)c1 | 58.4% | 6.6 µM | 57%
Nc1sc(-c2ccccc2)c(-c2cccc(C(F)(F)F)c2)c1C(=O)c1ccccc1 | 82.4% | 2.3 µM | 18.1%
CCOC(=O)c1c(N)sc(-c2ccc([N+](=O)[O-])cc2)c1-c1cccc(C(F)(F)F)c1 | 71.4% | > 10 µM | 10.3%
CCOC(=O)c1c(N)sc(-c2ccc(-c3ccncc3)cc2)c1-c1cccc(C(F)(F)F)c1 | 91% | > 10 µM | 0%
Nc1scc(-c2cccc(C(F)(F)F)c2)c1C(=O)c1ccccc1 | 61.1% | 15.8 µM | 76.8%
CCOC(=O)c1c(N)sc(-c2ccc(C(C)=O)cc2)c1-c1cccc(C(F)(F)F)c1 | 64.6% | > 10 µM | 28.5%
CC(=O)c1cccc(-c2sc(N)c(C(=O)c3ccccc3)c2-c2cccc(C(F)(F)F)c2)c1 | 33.1% | > 10 µM | 18.5%
CCOC(=O)c1c(N)sc(-c2cccc(C(C)=O)c2)c1-c1cccc(C(F)(F)F)c1 | 68.9% | > 10 µM | 14.4%
CCOC(=O)c1c(N)sc(-c2ccc(OC)cc2)c1-c1cccc(C(F)(F)F)c1 | 81.5% | > 10 µM | 17.5%
Nc1sc(Cl)c(-c2cccc(C(F)(F)F)c2)c1C(=O)c1ccccc1 | 87.1% | > 10 µM | 22.2%
